Data: ChEMBL document CHEMBL3526095, “Characterization of the in vitro and in vivo metabolism and disposition and cytochrome P450 inhibition/induction profile of saxagliptin in human” (Drug Metab Dispos, 2012)
pIC50: −log10 of the molar value.

Legend:
Cytochrome P450 2B6 [1] = biological target: T1, Cytochrome P450 2B6 (Homo sapiens, UniProt P20813); assay: Inhibition of CYP2B6 in human liver microsomes assessed as bupropion hydroxylation after 3 mins by LC-MS/MS analysis in presence of NADPH; assay type: ADME
T1 sequence (P20813 whole entry): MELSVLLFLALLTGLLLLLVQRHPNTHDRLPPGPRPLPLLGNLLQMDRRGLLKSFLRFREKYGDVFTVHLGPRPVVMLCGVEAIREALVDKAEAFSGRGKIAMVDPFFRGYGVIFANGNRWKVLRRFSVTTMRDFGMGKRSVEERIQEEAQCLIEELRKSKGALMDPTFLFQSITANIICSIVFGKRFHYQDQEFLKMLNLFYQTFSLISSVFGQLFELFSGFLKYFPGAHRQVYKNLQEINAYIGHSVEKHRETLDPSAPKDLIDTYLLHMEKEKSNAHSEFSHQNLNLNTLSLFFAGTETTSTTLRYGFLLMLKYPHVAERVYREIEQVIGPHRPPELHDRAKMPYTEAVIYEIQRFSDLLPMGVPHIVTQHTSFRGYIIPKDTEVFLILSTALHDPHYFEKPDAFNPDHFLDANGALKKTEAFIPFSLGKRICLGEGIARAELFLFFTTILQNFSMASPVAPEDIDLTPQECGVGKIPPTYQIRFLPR
In short: (§1)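 Pooled HLM from 15 donors, probe substrate near its experimentally determined level, in 100 mM phosphate buffer pH 7.4 at 37°C. Saxagliptin tested at 0.1–50 µM, M2 at 0.1–200 µM. Direct inhibition: 3-min equilibration, then reaction started with 1 mM NADPH. Time-dependent inhibition: 15-min preincubation with or without NADPH, then substrate added.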

Cytochrome P450 2C8 [2] = biological target: T2, Cytochrome P450 2C8 (Homo sapiens, UniProt P10632); assay: Inhibition of CYP2C8 in human liver microsomes assessed as paclitaxel 6alpha-hydroxylation after 3 mins by LC-MS/MS analysis in presence of NADPH; assay type: ADME; in short: as §1
T2 sequence (P10632 whole entry): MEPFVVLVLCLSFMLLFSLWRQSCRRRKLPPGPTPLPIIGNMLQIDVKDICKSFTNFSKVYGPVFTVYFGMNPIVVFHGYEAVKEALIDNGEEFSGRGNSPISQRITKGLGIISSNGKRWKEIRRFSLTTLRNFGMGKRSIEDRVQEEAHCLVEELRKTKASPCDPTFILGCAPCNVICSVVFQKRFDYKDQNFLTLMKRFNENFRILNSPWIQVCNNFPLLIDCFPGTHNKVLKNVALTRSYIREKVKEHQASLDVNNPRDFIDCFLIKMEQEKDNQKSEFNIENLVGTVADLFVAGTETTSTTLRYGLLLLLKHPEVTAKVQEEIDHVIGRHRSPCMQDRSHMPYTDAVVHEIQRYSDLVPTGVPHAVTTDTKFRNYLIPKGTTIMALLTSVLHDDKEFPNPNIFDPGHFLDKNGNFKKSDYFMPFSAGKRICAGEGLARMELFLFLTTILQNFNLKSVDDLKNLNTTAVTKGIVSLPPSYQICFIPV

Cytochrome P450 2C9 [3] = biological target: T3, Cytochrome P450 2C9 (Homo sapiens, UniProt P11712); assay: Inhibition of CYP2C9 in human liver microsomes assessed as paclitaxel 6alpha-hydroxylation after 3 mins by LC-MS/MS analysis in presence of NADPH; assay type: ADME; conditions: in the assay text read “tolbutamide hydroxylation” for “paclitaxel 6alpha-hydroxylation”; in short: as §1
T3 sequence (P11712 whole entry): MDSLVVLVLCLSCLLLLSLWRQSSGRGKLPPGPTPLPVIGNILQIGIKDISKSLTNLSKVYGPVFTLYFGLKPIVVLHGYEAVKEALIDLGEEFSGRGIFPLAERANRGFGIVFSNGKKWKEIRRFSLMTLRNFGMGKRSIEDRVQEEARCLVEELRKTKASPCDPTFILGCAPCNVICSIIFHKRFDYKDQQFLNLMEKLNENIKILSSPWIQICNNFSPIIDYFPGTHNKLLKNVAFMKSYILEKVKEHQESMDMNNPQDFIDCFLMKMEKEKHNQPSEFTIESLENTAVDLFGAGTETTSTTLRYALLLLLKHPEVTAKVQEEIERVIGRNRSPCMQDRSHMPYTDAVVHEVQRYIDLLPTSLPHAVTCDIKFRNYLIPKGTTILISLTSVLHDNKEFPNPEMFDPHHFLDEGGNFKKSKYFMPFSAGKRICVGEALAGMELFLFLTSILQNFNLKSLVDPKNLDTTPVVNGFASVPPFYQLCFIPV

Cytochrome P450 2C19 [4] = biological target: T4, Cytochrome P450 2C19 (Homo sapiens, UniProt P33261); assay: Inhibition of CYP2C19 in human liver microsomes assessed as (S)-mephenytoin 4'-hydroxylation after 3 mins by LC-MS/MS analysis; assay type: ADME; in short: as §1
T4 sequence (P33261 whole entry): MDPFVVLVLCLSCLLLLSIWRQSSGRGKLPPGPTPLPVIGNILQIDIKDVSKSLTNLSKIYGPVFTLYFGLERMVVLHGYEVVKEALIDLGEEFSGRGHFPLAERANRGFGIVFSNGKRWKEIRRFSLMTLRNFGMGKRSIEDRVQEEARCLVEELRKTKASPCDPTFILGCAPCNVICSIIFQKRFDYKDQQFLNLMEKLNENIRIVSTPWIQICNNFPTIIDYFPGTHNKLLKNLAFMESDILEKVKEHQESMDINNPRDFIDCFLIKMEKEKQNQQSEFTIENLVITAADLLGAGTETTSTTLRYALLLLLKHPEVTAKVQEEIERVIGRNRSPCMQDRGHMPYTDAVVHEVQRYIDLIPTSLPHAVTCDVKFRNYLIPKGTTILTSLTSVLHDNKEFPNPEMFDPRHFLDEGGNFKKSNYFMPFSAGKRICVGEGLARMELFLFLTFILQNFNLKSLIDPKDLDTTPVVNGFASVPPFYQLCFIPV

Cytochrome P450 2D6 [5] = biological target: T5, Cytochrome P450 2D6 (Homo sapiens, UniProt P10635); assay: Inhibition of CYP2D6 in human liver microsomes assessed as bufuralol 1'-hydroxylation after 3 mins by LC-MS/MS analysis; assay type: ADME
T5 sequence (P10635 whole entry): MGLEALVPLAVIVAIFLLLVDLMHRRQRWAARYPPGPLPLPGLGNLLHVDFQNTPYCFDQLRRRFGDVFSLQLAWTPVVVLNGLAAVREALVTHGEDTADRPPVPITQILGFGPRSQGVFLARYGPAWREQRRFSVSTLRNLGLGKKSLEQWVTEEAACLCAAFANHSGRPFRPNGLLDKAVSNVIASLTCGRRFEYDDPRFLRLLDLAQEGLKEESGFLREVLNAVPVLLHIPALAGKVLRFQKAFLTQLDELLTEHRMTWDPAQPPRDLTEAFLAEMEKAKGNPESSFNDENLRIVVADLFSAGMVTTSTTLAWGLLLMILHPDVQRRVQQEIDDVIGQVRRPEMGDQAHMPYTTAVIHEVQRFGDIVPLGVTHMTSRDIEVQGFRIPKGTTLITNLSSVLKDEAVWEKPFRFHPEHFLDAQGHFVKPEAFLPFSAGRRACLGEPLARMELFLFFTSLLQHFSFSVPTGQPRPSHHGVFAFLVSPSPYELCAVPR

Cytochrome P450 2E1 [6] = biological target: T6, Cytochrome P450 2E1 (Homo sapiens, UniProt P05181); assay: Inhibition of CYP2E1 in human liver microsomes assessed as chlorzoxazone 6-hydroxylation after 3 mins by LC-MS/MS analysis in presence of NADPH; assay type: ADME
T6 sequence (P05181 whole entry): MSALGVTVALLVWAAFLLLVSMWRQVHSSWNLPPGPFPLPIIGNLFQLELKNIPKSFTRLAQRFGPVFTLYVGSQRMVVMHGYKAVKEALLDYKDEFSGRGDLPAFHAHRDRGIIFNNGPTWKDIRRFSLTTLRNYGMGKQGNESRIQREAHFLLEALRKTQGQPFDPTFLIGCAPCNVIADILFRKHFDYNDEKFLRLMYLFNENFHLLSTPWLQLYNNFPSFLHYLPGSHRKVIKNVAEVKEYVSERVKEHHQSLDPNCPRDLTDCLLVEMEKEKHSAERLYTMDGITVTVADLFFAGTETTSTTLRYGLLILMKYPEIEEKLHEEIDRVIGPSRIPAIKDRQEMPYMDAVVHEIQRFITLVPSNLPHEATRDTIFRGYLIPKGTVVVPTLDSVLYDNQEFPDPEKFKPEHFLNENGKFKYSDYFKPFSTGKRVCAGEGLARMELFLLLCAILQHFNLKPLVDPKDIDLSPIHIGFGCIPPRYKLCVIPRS

Cytochrome P450 2B6 [7] = biological target: T1, Cytochrome P450 2B6; assay: Inhibition of CYP2B6 in human liver microsomes assessed as bupropion hydroxylation preincubated for 15 mins by LC-MS/MS analysis in presence of NADPH; assay type: ADME; in short: as §1
Cytochrome P450 2C8 [8] = biological target: T2, Cytochrome P450 2C8; assay: Inhibition of CYP2C8 in human liver microsomes assessed as paclitaxel 6alpha-hydroxylation preincubated for 15 mins by LC-MS/MS analysis in presence of NADPH; assay type: ADME; in short: as §1
Cytochrome P450 2C9 [9] = biological target: T3, Cytochrome P450 2C9; assay: Inhibition of CYP2C9 in human liver microsomes assessed as paclitaxel 6alpha-hydroxylation preincubated for 15 mins by LC-MS/MS analysis in presence of NADPH; assay type: ADME; conditions: in the assay text read “tolbutamide hydroxylation” for “paclitaxel 6alpha-hydroxylation”; in short: as §1
Cytochrome P450 2C19 [10] = biological target: T4, Cytochrome P450 2C19; assay: Inhibition of CYP2C19 in human liver microsomes assessed as (S)-mephenytoin 4'-hydroxylation preincubated for 15 mins by LC-MS/MS analysis; assay type: ADME; in short: as §1
Cytochrome P450 2D6 [11] = biological target: T5, Cytochrome P450 2D6; assay: Inhibition of CYP2D6 in human liver microsomes assessed as bufuralol 1'-hydroxylation preincubated for 15 mins by LC-MS/MS analysis; assay type: ADME
In short: (§2)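 Time-dependent format. Pooled human liver microsomes (15 donors) were preincubated 15 min at 37°C with test compound, with and without 1 mM NADPH. The probe substrate was then added at the same concentration as in the direct assay.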

Cytochrome P450 2E1 [12] = biological target: T6, Cytochrome P450 2E1; assay: Inhibition of CYP2E1 in human liver microsomes assessed as chlorzoxazone 6-hydroxylation preincubated for 15 mins by LC-MS/MS analysis in presence of NADPH; assay type: ADME; in short: as §2
Hepatocyte [13] = assay: Cytotoxicity against human hepatocytes assessed as change in morphological integrity up to 100 uM; assay type: cell-based
Hepatocyte [14] = assay: Cytotoxicity against human hepatocytes up to 100 uM by lactate dehydrogenase assay; assay type: cell-based
Hepatocyte [15] = assay: Induction of CYP3A4 mRNA expression in human hepatocytes assessed as testosterone 6beta-hydroxylation up to 100 uM by LC-MS/MS analysis; assay type: ADME, cell-based
In short: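 Primary hepatocytes from three donors treated once daily for 3 days: saxagliptin 0.2–25 µM, M2 0.2–100 µM, 0.1% DMSO as vehicle. Microsomal activity assayed by LC-MS/MS: phenacetin 100 µM with 0.02 mg/ml protein (CYP1A2), bupropion 250 µM with 0.02 mg/ml (CYP2B6), testosterone 200 µM with 0.01 mg/ml (CYP3A4). mRNA measured by TaqMan qPCR as 2^ΔCT relative to endogenous control and DMSO.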

Hepatocyte [16] = assay: Induction of CYP2B6 mRNA expression in human hepatocytes assessed as bupropion hydroxylation up to 25 uM by LC-MS/MS analysis; assay type: ADME, cell-based
In short: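 Freshly isolated primary human hepatocytes from three donors were dosed once daily for 3 consecutive days at 0.2, 1, 5 and 25 µM, with 0.1% DMSO as vehicle control and phenobarbital 1000 µM as the CYP2B6 inducer control. Microsomes were then incubated with 250 µM bupropion at 0.02 mg/ml protein, and metabolite formed was measured by LC-MS/MS. Fold induction is relative to DMSO.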

[17] = Drug metabolism in human assessed as parent compound level in feces at 50 mg, po after up to 168 hrs by LC-MS/MS analysis; assay type: ADME, organism-based; conditions: read-out: Drug metabolism
Cytochrome P450 3A4 = Cytochrome P450 3A4 (Homo sapiens, UniProt P08684); assay: Drug metabolism assessed as human CYP3A4-mediated 5-hydroxy saxagliptin formation at 10 uM after 30 mins by LC-MS/MS analysis; assay type: ADME; conditions: recombinant enzyme, 0.5 h
Cytochrome P450 3A4, sequence (P08684 whole entry): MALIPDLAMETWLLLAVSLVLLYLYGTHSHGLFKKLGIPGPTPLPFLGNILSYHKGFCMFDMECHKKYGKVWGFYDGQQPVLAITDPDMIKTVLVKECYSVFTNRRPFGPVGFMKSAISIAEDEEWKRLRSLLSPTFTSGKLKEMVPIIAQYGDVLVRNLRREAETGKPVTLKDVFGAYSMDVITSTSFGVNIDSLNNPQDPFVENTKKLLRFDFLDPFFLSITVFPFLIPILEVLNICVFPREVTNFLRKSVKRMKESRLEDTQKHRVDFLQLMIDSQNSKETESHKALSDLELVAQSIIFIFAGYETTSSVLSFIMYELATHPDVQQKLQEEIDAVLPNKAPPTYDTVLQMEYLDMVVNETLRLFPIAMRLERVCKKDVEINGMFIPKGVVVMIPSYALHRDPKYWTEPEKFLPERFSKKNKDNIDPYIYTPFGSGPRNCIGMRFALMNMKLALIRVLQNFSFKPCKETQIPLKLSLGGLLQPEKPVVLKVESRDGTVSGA

pIC50 (Cytochrome P450 2B6 [1]) | pIC50 (Cytochrome P450 2C8 [2]) | pIC50 (Cytochrome P450 2C9 [3]) | pIC50 (Cytochrome P450 2C19 [4]) | pIC50 (Cytochrome P450 2D6 [5]) | pIC50 (Cytochrome P450 2E1 [6]) | pIC50 (Cytochrome P450 2B6 [7]) | pIC50 (Cytochrome P450 2C8 [8]) | pIC50 (Cytochrome P450 2C9 [9]) | pIC50 (Cytochrome P450 2C19 [10]) | pIC50 (Cytochrome P450 2D6 [11]) | pIC50 (Cytochrome P450 2E1 [12]) | Activity (Hepatocyte [15]) | Activity (Hepatocyte [16]) | dose excreted at 168 h [17] | Drug metabolism (Cytochrome P450 3A4) | Compound | Activity (Hepatocyte [13]) | Activity (Hepatocyte [14])
< 3.70 | < 3.70 | < 3.70 | < 3.70 | < 3.70 | < 3.70 | < 3.70 | < 3.70 | < 3.70 | < 3.70 | < 3.70 | < 3.70 | Not Active |  |  |  | N#C[C@@H]1C[C@@H]2C[C@@H]2N1C(=O)[C@@H](N)C12CC3CC(O)(CC(O)(C3)C1)C2 | Non-toxic | Non-toxic
< 4.30 | < 4.30 | < 4.30 | < 4.30 | < 4.30 | < 4.30 | < 4.30 | < 4.30 | < 4.30 | < 4.30 | < 4.30 | < 4.30 |  | Not Active | 0.5% | metabolite_detected | N#C[C@@H]1C[C@@H]2C[C@@H]2N1C(=O)[C@@H](N)C12CC3CC(CC(O)(C3)C1)C2 [SAXAGLIPTIN ANHYDROUS] |  | 
